# Laboratory results published in PubChem BioAssay AID1496 (Sanford-Burnham Center for Chemical Genomics, 2009).
# About 990 (0.45%) of roughly 220,000 compounds were called active.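 Rule for the calls: active = inhibition over about 50% at 20 µM in the single-dose screen (limit read from the data); inactive = the rest.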 This excerpt belongs to a sample that is enriched for actives.
# Target: Runt-related transcription factor 1 (Homo sapiens) + Core-binding factor subunit beta (Homo sapiens) (UniProt Q01196+Q13951)
# Sequence (Q01196 whole entry, looked up): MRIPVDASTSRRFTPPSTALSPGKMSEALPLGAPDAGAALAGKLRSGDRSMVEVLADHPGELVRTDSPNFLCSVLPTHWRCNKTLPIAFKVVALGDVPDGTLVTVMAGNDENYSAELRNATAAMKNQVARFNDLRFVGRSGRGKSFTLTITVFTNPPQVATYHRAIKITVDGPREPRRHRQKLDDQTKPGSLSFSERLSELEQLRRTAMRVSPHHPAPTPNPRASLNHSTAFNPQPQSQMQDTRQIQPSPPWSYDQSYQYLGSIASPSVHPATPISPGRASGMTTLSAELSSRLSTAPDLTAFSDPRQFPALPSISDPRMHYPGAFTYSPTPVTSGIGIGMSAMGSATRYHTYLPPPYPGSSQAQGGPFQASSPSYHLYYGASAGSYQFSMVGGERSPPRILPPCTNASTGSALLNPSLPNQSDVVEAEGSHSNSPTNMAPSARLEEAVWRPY
# Sequence (Q13951 whole entry, looked up): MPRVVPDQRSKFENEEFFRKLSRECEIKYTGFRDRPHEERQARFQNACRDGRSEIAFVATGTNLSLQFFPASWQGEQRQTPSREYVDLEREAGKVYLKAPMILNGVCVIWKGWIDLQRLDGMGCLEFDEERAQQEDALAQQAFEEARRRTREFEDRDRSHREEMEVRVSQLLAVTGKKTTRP
# Assay: inhibitors of RUNX1 Runt–CBFb binding, primary screen, biochemical, FRET, Cerulean-Runt, Venus-CBFb, uHTS (AID 1496);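 note: 0% = DMSO wells and 100% = excess unlabeled CBFb competitor control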
# Conditions: Cerulean-Runt/Venus-CBFb FRET ratio 530/480, 1 h; at 20 µM; active compounds read high
# Method in brief: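 Measured by: fluorescence energy transfer, 422 nm excitation, 530/480 nm emission; Assay system: Cerulean-Runt domain; Medium: Tris pH 7.5 buffer with BSA; Measure: loss of energy transfer signal; Controls: 5 µM unlabeled CBFb as full-inhibition high control; Incubation: protein complex preformed 1 h, compound exposure 1 h, room temperature, dark.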
row,SMILES,inhibition
1,CC[C@@H](C)[C@@H](C(=O)N1CCN(C(=O)OC(C)(C)C)CC1)n1cc(CCC(=O)O)nn1,2.1% (inactive)
2,CCOC(=O)c1ccc(NC(=O)c2nc[nH]c2C(=O)N[C@@H](CCCCNC(=O)OC(C)(C)C)C(=O)OC(C)(C)C)cc1,-5.6% (inactive)
3,CCN1C(=O)/C(=C\N2CCN(c3ccccc3)CC2)SC1=S,-0.2% (inactive)
4,CCCS(=O)(=O)N1CCCC(C(=O)NCc2ccco2)C1 (stereo unspecified),71.8% (active)
5,COc1cccc2c(=O)n(CC(=O)N3CCCCCC3)ccc12,0.5% (inactive)
6,O=c1c2cc(-c3ccccc3)sc2nc2n1N=C(c1cccs1)CS2,-2.4% (inactive)
7,CC(C)C[C@H](CO)Nc1nc(N(C)c2cccc(Cl)c2)c2ncn(C(C)C)c2n1,-4.6% (inactive)
8,COc1ccc2[nH]c(=S)cc(C)c2c1,30.9% (inactive)
9,COC(=O)c1cc(NC(=O)c2ccco2)ccc1N1CCOCC1,0.9% (inactive)
10,O=C(NCc1ccco1)C1CCCN(S(=O)(=O)c2cnc[nH]2)C1 (stereo unspecified),1.5% (inactive)
11,COC(=O)Cn1c2ccc(C)cc2c2nc(C)sc21,50.7% (active)
12,CNC(=S)NNC(=O)c1ccc(N(C)C)cc1,1.6% (inactive)
13,CC(C)Sc1nnc([C@H](Cc2ccccc2)NC(=O)OC(C)(C)C)o1,4.8% (inactive)
14,N#CC1=C(N)N(c2ccccc2)C2=C(C(=O)CCC2)C1c1ccccc1 (stereo unspecified),6.6% (inactive)
15,CC(=O)Nc1nc2c(s1)C(=O)NCC(C)(C)C2,1% (inactive)
16,NNC(=O)c1cccc(COCC(F)(F)C(F)F)c1,-0.3% (inactive)
17,O=C(O)c1ccccc1C(=O)Nc1ccccc1[N+](=O)[O-],-1.2% (inactive)
18,C=CCSc1nnc(NC(=O)c2ccc(NC(C)=O)cc2)s1,0% (inactive)
19,COC(=O)c1ccc(COc2cc([N+](=O)[O-])cc3cccnc23)cc1,-0.8% (inactive)
20,COc1ccc(CCNC(=O)CCn2c(=O)c3ccccc3n(CC(=O)NCC3CCCO3)c2=O)cc1OC (stereo unspecified),-1.8% (inactive)
21,Cc1cccc(N2C(=O)CC(SC(N)=Nc3ccccc3)C2=O)c1 (stereo unspecified),-1.7% (inactive)

row,SMILES,inhibition
1,COc1cccc(CC(=O)Nc2ccc(-c3csc(C)n3)cc2)c1,-1.8% (inactive)
2,O=C1CCCCC1C(=O)c1ccccc1 (stereo unspecified),1.7% (inactive)
3,O=C(/C=C/c1ccc2c(c1)OCCO2)c1ccc(O)cc1,-2.3% (inactive)
4,COCC(C)OC(=O)c1c(N)n(CCCN2CCOCC2)c2nc3ccccc3nc12 (stereo unspecified),67.9% (active)
5,NCCCCCC(=O)N/N=C/c1ccc2nccnc2c1,0.4% (inactive)
6,CCn1cnc2scc(-c3ccc(C)c(C)c3)c2c1=O,0.4% (inactive)
7,COCCCn1c2nc3ccccc3nc2c2c(=O)n(Cc3ccc(Cl)cc3)c(C)nc21,0.1% (inactive)
8,CCOC(=O)c1ccc(N=C2SC(C(=O)NC)CC(=O)N2CCc2ccccc2)cc1 (stereo unspecified),-3% (inactive)
9,O=[N+]([O-])c1ccc2c(c1)C(O)n1nc(-c3ccccc3)nc1S2 (stereo unspecified),-0.7% (inactive)
10,Cc1ccc(S(=O)(=O)N(C)C)cc1NC(=O)COC(=O)C1COc2ccccc2O1 (stereo unspecified),-0.2% (inactive)
11,Cc1cc(F)ccc1S(=O)(=O)Nc1ncnc2scc(-c3ccc(F)cc3)c12,66.8% (active)
12,COC(=O)c1ccc(C(=O)OC)c(NC(=S)N2CCN(c3cc(Cl)ccc3C)CC2)c1,9.1% (inactive)
13,COC(=O)c1ccc(C(=O)OC)c(NC(=S)N2CCCCC2)c1,54% (active)
14,Clc1ccc(C[n+]2cc(-c3ccc(Cl)cc3)n3c2CCC3)cc1,0.1% (inactive)
15,OC(c1nc2ccccc2[nH]1)C(O)C(O)C(O)c1nc2ccccc2[nH]1 (stereo unspecified),-0.4% (inactive)
16,Oc1c(Br)cc(/C=N/NC(=S)NCC2CCCO2)cc1Br (stereo unspecified),0.6% (inactive)
17,CCN1CCN(c2nc(Nc3cccc(F)c3)nc(N)c2[N+](=O)[O-])CC1,-0.1% (inactive)
18,Cn1c(CC2Sc3ccccc3NC2=O)nnc1SCC(=O)c1ccc(Cl)cc1 (stereo unspecified),1.9% (inactive)
19,COc1ccc2oc(=O)c(C(=O)N3CCCC3)cc2c1,2% (inactive)
20,Cc1ccc(S(=O)(=O)c2c(N)n(C)c3nc4ccccc4nc23)cc1,7.1% (inactive)
21,COc1cccc(Nc2nc(N)c([N+](=O)[O-])c(NCc3ccco3)n2)c1,0.2% (inactive)

row,SMILES,inhibition
1,O=c1cc(CN2CCN(S(=O)(=O)/C=C/c3ccccc3)CC2)c2ccc(O)cc2o1,74.1% (active)
2,COCCCNC(=S)NCCNc1nc2cc(C)c(C)cc2cc1C#N,82.7% (active)
3,CNC(=O)c1cc2c(ccc3ccccc32)oc1=N,108% (active)
4,N#CC1=C(N)Oc2c(sc3ccccc23)C1c1ccco1 (stereo unspecified),15.7% (inactive)
5,O=C(O)CCc1cccnc1,-0.7% (inactive)
6,Cn1c(C(=O)O)ccc1S(=O)(=O)N(Cc1ccccc1)Cc1ccccc1,0.9% (inactive)
7,Cc1cc(C)c(C#N)c(SCc2[nH]nc3c2C(c2ccccc2)C(C#N)=C(N)O3)n1 (stereo unspecified),-1.5% (inactive)
8,Cc1cccc(N2C(=O)c3cccnc3C2=O)c1,-2.4% (inactive)
9,NC(=O)C1(C(N)=O)OC1c1ccc(Cl)cc1Cl (stereo unspecified),0.4% (inactive)
10,COC(=O)Cc1c(C)c2ccc(OCC(=O)NCc3ccc4c(c3)OCO4)cc2oc1=O,-2.3% (inactive)
11,CN(C)S(=O)(=O)c1ccc(Cl)c(NC(=O)COC(=O)CC(NC(N)=O)c2ccc(Cl)cc2)c1 (stereo unspecified),-1.9% (inactive)
12,CCC1=C(C(=O)OC)C(c2cc(OC)ccc2OC)C(C#N)=C(N)O1 (stereo unspecified),2% (inactive)
13,CC(C)(C)c1ccc(C(=O)NCCn2c(N)c(C#N)c3nc4ccccc4nc32)cc1,72.8% (active)
14,CCCN(c1ccc(C)cc1)c1nc(=O)c2cccnc2s1,0.8% (inactive)
15,CC(C)Oc1ccc(/C=C(\NC(=O)/C=C/c2ccco2)C(=O)NCCc2nc3ccccc3[nH]2)cc1,89.5% (active)
16,Cc1cccc(N2C(=O)C3C(c4ccccc4)OC4(C(=O)c5ccccc5C4=O)C3C2=O)c1 (stereo unspecified),115% (active)
17,CCOc1ccc(/C=N/NC(=O)CSc2ccccn2)cc1O,2.9% (inactive)
18,COc1ccc(-c2cn3ccc(C)cc3n2)cc1,0.2% (inactive)
19,COCCCn1c(CCC(=O)O)ccc1-c1ccc(F)cc1,3.3% (inactive)
